Where two headings read alike, the source gives them in different places. Values belong to the molecule of their own block, whether it stands above or below them.
What was measured:
[1] = biological target: T1, CNGA3 675X homomeric channels (Homo sapiens, UniProt Q16281); assay: Inside-out patch clamp, CNGA3 675X; assay type: biochemical
T1 sequence (Q16281 1-674 limits assumed): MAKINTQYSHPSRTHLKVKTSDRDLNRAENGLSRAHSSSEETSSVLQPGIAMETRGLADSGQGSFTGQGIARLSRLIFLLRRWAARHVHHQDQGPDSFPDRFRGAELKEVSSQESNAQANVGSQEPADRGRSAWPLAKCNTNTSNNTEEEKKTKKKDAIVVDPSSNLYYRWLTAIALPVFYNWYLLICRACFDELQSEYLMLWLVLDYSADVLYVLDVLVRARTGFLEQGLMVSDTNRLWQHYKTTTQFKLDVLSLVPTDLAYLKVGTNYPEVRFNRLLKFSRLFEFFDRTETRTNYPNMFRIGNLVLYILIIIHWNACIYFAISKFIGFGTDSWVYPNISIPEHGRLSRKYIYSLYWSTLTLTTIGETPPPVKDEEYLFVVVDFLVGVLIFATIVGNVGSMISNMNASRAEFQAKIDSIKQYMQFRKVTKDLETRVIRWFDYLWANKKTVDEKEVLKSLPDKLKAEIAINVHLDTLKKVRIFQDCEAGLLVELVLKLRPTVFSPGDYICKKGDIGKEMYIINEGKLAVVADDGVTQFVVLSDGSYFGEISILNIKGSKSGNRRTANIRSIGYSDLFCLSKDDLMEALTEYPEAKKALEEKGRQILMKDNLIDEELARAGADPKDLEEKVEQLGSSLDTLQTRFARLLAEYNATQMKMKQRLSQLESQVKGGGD

[2] = biological target: T2, CNGA3 635X homomeric channels (Homo sapiens, UniProt Q16281); assay: Inside-out patch clamp, CNGA3 635X; assay type: biochemical
T2 sequence (Q16281 1-634 limits assumed): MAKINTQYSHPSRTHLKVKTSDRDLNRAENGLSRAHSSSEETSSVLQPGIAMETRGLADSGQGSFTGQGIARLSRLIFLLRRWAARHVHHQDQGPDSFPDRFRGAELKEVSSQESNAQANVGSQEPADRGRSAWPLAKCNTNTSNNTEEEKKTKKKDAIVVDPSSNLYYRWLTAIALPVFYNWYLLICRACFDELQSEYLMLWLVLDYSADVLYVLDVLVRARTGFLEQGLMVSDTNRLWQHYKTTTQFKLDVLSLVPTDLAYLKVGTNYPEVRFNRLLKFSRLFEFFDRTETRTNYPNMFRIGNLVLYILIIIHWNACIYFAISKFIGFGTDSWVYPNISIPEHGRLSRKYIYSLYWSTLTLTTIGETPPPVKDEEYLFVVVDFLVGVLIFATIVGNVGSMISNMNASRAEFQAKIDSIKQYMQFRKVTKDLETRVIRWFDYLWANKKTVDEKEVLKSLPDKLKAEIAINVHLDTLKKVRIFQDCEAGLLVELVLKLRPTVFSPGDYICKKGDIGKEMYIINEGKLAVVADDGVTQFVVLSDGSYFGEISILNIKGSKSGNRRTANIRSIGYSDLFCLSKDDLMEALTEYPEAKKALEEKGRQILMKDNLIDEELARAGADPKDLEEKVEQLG

[3] = biological target: CNGA3 N5R-A, 613X channels (Homo sapiens, UniProt Q16281, R72A/R75A/R81A/R82A/R86A); assay: Inside-out patch clamp, CNGA3 N5R-A, 613X; assay type: biochemical
Chain of CNGA3 N5R-A, 613X channels (Q16281 1-612 R72A/R75A/R81A/R82A/R86A limits assumed): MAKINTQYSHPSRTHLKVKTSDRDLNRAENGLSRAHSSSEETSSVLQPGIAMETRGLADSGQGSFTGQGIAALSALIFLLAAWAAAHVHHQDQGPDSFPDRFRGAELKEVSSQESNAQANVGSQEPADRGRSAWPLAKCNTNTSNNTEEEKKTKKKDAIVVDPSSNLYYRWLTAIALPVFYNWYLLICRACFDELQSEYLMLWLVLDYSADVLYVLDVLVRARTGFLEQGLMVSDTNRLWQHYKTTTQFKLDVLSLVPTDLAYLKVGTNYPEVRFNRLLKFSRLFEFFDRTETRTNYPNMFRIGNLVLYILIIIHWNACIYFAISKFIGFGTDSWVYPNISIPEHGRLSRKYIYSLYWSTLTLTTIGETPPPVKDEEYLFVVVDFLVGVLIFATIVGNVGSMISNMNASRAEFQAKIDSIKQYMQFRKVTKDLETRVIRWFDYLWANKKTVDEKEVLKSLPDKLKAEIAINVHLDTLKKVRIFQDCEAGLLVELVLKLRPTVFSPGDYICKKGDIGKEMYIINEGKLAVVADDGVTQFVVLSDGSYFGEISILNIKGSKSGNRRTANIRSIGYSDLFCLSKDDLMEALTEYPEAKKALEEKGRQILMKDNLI

[4] = biological target: T3, CNGA3 P99L, A105P (PA-LP) channels (Homo sapiens, UniProt Q16281, A105P/P99L); assay: Inside-out patch clamp, CNGA3 P99L, A105P; assay type: biochemical; settings: for EC50: read-out: K1/2 cGMP
T3 sequence (Q16281 1-694 P99L/A105P): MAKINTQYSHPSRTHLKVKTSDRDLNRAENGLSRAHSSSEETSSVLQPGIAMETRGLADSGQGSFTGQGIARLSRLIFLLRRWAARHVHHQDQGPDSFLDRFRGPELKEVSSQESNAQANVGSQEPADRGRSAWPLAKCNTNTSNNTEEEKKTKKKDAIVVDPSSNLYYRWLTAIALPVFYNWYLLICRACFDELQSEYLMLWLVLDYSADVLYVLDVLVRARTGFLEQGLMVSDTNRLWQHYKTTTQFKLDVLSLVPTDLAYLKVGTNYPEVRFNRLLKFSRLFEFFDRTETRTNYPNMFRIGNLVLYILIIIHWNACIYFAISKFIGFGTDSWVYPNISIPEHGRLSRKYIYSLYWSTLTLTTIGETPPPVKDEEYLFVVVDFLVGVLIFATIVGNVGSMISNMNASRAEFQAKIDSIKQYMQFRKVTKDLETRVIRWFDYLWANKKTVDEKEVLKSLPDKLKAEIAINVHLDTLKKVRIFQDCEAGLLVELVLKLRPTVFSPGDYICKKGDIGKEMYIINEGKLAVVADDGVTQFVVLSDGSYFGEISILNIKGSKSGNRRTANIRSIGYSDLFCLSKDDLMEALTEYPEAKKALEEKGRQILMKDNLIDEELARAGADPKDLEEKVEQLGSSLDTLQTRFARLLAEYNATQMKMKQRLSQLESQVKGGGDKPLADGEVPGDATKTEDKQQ

[5] = biological target: CNGA3 with CNGB1 channels (Homo sapiens, UniProt Q14028+Q16281); assay: Inside-out patch clamp, CNGA3 with CNGB1; assay type: biochemical; settings: 1 µM PIP3
Chain of CNGA3 with CNGB1 channels (Q16281 whole entry): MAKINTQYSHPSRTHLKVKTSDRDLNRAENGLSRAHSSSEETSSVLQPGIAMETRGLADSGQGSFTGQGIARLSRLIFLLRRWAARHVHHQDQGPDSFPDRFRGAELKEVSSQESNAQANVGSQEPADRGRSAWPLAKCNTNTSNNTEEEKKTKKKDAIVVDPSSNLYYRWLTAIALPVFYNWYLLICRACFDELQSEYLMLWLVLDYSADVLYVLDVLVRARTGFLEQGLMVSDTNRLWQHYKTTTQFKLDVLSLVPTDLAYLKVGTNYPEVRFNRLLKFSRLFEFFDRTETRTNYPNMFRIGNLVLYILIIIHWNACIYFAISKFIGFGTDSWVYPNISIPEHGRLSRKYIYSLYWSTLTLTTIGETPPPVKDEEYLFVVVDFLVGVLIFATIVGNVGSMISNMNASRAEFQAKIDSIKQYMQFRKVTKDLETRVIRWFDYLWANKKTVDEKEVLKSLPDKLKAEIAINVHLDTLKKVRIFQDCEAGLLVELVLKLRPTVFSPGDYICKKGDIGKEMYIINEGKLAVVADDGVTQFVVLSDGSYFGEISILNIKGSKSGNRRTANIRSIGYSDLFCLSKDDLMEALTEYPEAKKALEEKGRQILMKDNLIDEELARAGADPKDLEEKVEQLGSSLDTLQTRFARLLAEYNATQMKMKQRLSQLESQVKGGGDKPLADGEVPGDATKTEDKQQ
Chain of CNGA3 with CNGB1 channels (Q14028 whole entry): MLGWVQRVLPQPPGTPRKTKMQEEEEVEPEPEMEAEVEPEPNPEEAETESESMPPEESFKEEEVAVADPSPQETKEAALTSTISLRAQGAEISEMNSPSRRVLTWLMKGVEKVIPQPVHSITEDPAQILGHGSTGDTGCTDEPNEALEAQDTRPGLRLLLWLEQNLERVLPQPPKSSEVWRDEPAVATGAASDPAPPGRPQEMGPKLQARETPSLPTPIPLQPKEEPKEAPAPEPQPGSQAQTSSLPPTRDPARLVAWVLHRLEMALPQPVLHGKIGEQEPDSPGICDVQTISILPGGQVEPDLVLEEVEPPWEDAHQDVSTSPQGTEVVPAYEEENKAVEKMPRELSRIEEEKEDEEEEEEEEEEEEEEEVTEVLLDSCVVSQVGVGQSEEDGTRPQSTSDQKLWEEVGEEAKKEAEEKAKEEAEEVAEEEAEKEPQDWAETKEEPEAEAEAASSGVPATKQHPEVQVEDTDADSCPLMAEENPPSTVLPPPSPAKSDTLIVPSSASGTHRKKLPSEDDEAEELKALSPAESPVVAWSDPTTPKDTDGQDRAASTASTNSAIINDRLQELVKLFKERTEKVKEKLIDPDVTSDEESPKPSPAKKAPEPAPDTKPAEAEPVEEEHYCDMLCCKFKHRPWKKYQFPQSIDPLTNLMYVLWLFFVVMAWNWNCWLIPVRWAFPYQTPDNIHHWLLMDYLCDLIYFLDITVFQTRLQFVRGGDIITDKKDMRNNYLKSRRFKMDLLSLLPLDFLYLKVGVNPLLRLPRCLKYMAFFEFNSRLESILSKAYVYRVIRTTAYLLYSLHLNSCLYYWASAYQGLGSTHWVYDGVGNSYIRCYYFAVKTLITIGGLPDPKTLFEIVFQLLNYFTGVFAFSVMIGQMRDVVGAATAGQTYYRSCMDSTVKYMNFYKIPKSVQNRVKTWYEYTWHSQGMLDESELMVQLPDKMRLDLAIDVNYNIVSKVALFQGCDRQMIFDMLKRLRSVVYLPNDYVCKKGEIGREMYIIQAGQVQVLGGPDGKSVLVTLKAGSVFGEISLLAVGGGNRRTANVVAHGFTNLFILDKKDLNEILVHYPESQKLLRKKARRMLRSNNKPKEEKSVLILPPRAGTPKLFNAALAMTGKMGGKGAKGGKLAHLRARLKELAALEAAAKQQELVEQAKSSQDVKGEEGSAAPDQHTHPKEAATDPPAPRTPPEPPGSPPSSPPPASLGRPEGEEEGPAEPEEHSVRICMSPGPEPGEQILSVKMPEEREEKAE
Procedure, shortened: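 Subunit cRNAs (~20 ng, B in excess over A) injected into stage IV Xenopus oocytes; inside-out patches 2–7 d later, 20–22°C, symmetric 130 mM NaCl, 0.2 mM EDTA, 3 mM Hepes pH 7.2. Heteromer formation checked by 25 µM l-cis-diltiazem with 1 mM cGMP. diC8 phosphoinositides applied intracellularly in phosphatase-inhibitor cocktail. cGMP dose–response at +80 mV, leak-subtracted, Hill fit before/after for K1/2; mean ± SEM.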

[6] = biological target: CNGA1 homomeric channels (Bos taurus, UniProt Q00194); assay: Inside-out patch clamp, homomeric CNGA1; assay type: biochemical, bovine; settings: PIP3 or PIP2 application
Chain of CNGA1 homomeric channels (Q00194 whole entry, the tested form may be a part): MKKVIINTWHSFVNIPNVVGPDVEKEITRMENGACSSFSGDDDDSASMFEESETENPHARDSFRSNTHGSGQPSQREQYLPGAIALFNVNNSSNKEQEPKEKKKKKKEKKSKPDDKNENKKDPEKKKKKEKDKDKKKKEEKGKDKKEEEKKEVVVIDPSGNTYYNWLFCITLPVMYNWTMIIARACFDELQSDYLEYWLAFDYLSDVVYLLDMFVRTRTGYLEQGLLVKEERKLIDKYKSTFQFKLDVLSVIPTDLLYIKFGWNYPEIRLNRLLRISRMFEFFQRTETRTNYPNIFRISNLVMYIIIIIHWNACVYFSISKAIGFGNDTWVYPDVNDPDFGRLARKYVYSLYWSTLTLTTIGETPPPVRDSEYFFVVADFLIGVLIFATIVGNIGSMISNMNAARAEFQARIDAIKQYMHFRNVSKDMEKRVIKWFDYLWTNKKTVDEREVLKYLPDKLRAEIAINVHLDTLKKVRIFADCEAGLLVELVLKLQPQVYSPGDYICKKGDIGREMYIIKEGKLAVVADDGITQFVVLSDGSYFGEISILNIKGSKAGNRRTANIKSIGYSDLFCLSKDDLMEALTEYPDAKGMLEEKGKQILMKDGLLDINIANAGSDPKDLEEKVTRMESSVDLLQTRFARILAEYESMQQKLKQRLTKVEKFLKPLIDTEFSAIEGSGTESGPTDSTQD

[7] = biological target: GST fusion of CNGA3 C-terminal region (A3C, amino acids 612–694) (Homo sapiens, UniProt Q16281); assay: In vitro PIP3-agarose bead pull-down, A3C; assay type: binding; settings: PIP3-agarose beads, anti-GST immunoblot; not quantitative
Procedure, shortened: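 Recombinant GST fusions of channel fragments expressed in E. coli and purified; soluble fraction kept after 20,000 g, 4°C, 30 min. Protein (2 µg/ml) rocked with PIP3- or control agarose beads, 2 h, 4°C, in 10 mM Hepes pH 7.4, 50 mM NaCl, 2 mM EDTA, 0.25% Triton X-100, 0.25% NP-40. Five washes, elution in sample buffer, reducing SDS gel, anti-GST (1:2,000, overnight) immunoblot, chemiluminescence; […].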

[8] = read-out: K1/2 cGMP, +80 mV, no PIPn
[9] = representative patch, before PIP3
[10] = representative patch, 1 µM PIP3

- Hill coefficient ([1]; cGMP activation): 1.88 ± 0.05 (4)
- EC50 [1, 8]: 9.22 ± 0.55 µM
- Hill coefficient ([2]; cGMP activation): 2.00 ± 0.00 (5)
- EC50 [2, 8]: 8.2 ± 0.57 µM
- Po max cGMP ([2]; saturating cGMP): 0.92 ± 0.01 (4)
- Hill coefficient ([3]; cGMP activation): 1.71 ± 0.05 (8)
- EC50 [3, 8]: 16.7 ± 0.98 µM
- EC50 ([4]; +80 mV, no PIPn): 5.3 ± 0.18 µM
- EC50 [4, 9]: 5.7 µM
- Hill coefficient h [4, 9]: 1.7
- Po max cGMP ([4]; saturating cGMP): 0.95 ± 0.01 (4)
Molecule: Nc1nc2c(ncn2[C@@H]2O[C@@H]3COP(=O)(O)O[C@H]3[C@H]2O)c(=O)[nH]1 [cGMP, cyclic guanosine monophosphate]

- regulation of K1/2 cGMP by PIP3 [5]: PIP3-sensitive
- effect on relative cAMP efficacy [6]: decreased relative cAMP efficacy
- fold change in cAMP efficacy after PIP3 ([2]; 10 µM PIP3): 1.06 ± 0.03 fold
- Hill coefficient h after phosphoinositide ([4]; after PIP3 or PIP2 application): 1.8
- K1/2 cGMP after phosphoinositide ([4]; after PIP3 or PIP2 application): 9.4 ± 0.9 µM
- Hill coefficient h after PIP3 [4, 10]: 1.7
- K1/2 cGMP after PIP3 [4, 10]: 11.4 µM
- in vitro PIP3 binding [7]: binding was observed
Molecule: phosphatidylinositol (3,4,5)-trisphosphate [PIP3]
- PIP3-induced change in cAMP efficacy ([1]; 1 µM PIP3): preserved the PIP3-induced change in cAMP efficacy
- PIP3-induced change in cAMP efficacy ([2]; 1 µM PIP3): failed to show a PIP3-dependent increase in cAMP efficacy
